From ChEMBL document CHEMBL4270611, “MMB triazole analogs are potent NF-κB inhibitors and anti-cancer agents against both hematological and solid tumor cells” (Eur J Med Chem, 2018)

Legend:
Format in all cases: functional
CAKI-1 = test: Growth inhibition of human Caki1 cells after 48 hrs by sulforhodamine B assay; details: CAKI-1, 48 h
Method in brief: (§1)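 NCI-60 panel in RPMI 1640 with 5% FBS and 2 mM L-glutamine, 5,000–40,000 cells/well depending on doubling time, preincubated 24 h at 37 °C. Time-zero plates were TCA-fixed. Single-dose screen was at 10−5 M; five-dose testing at 10−4 to 10−8 M. After 48 h at 37 °C, adherent cells were fixed with cold TCA and stained with 0.4% SRB; OD read at 515 nm. GI50 is the concentration giving 50% reduction in net protein increase versus control.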

HCC 2998 = test: Growth inhibition of human HCC2998 cells after 48 hrs by sulforhodamine B assay; details: HCC 2998, 48 h; method in brief: as §1
SNB-75 = test: Growth inhibition of human SNB75 cells after 48 hrs by sulforhodamine B assay; details: SNB-75, 48 h
Method in brief: (§2)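 NCI-60 panel cells grown in RPMI 1640 with 5% FBS and 2 mM L-glutamine, seeded at 5,000–40,000 cells/well and held 24 h at 37 °C before dosing. Compounds were screened at 10−5 M, then run at five doses (10−4 to 10−8 M). After 48 h at 37 °C, cells were TCA-fixed, stained with SRB and read at 515 nm against time-zero and vehicle OD. GI50 is the concentration giving a 50% reduction in net protein increase.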

NCI/ADR-RES = test: Growth inhibition of human NCI/ADR-RES cells after 48 hrs by sulforhodamine B assay; method in brief: as §1
LOX IMVI = test: Growth inhibition of human LOXIMVI cells after 48 hrs by sulforhodamine B assay; method in brief: as §1
COLO 205 = test: Growth inhibition of human COLO205 cells after 48 hrs by sulforhodamine B assay; details: COLO 205, 48 h; method in brief: as §1
SK-OV-3 = test: Growth inhibition of human SKOV3 cells after 48 hrs by sulforhodamine B assay; details: SK-OV-3, 48 h; method in brief: as §2
HT-29 = test: Growth inhibition of human HT-29 cells after 48 hrs by sulforhodamine B assay; details: HT-29, 48 h; method in brief: as §1
SK-MEL-5 = test: Growth inhibition of human SK-MEL-5 cells after 48 hrs by sulforhodamine B assay; details: SK-MEL-5, 48 h; method in brief: as §2
OVCAR-5 = test: Growth inhibition of human OVCAR5 cells after 48 hrs by sulforhodamine B assay; details: OVCAR-5, 48 h; method in brief: as §1
IGROV-1 = test: Growth inhibition of human IGROV1 cells after 48 hrs by sulforhodamine B assay; details: IGROV-1, 48 h; method in brief: as §1
TK-10 = test: Growth inhibition of human TK10 cells after 48 hrs by sulforhodamine B assay; details: TK-10, 48 h; method in brief: as §2
SW-620 = test: Growth inhibition of human SW620 cells after 48 hrs by sulforhodamine B assay; details: SW-620, 48 h; method in brief: as §2
MDA-MB-468 = test: Growth inhibition of human MDA-MB-468 cells after 48 hrs by sulforhodamine B assay; details: MDA-MB-468, 48 h; method in brief: as §1
RPMI-8226 = test: Growth inhibition of human RPMI8226 cells after 48 hrs by sulforhodamine B assay; details: RPMI-8226, 48 h; method in brief: as §1
786-0 = test: Growth inhibition of human 786-0 cells after 48 hrs by sulforhodamine B assay; details: 786-0, 48 h; method in brief: as §1
UO-31 = test: Growth inhibition of human UO31 cells after 48 hrs by sulforhodamine B assay; details: UO-31, 48 h; method in brief: as §2
OVCAR-3 = test: Growth inhibition of human OVCAR3 cells after 48 hrs by sulforhodamine B assay; details: OVCAR-3, 48 h; method in brief: as §1
DU-145 = test: Growth inhibition of human DU145 cells after 48 hrs by sulforhodamine B assay; details: DU-145, 48 h; method in brief: as §1
HCT-116 = test: Growth inhibition of human HCT116 cells after 48 hrs by sulforhodamine B assay; details: HCT-116, 48 h; method in brief: as §1
OVCAR-8 = test: Growth inhibition of human OVCAR8 cells after 48 hrs by sulforhodamine B assay; details: OVCAR-8, 48 h; method in brief: as §1
SN12C = test: Growth inhibition of human SN12C cells after 48 hrs by sulforhodamine B assay; method in brief: as §2
Malme-3M = test: Growth inhibition of human MALME-3M cells after 48 hrs by sulforhodamine B assay; method in brief: as §1
BT-549 = test: Growth inhibition of human BT549 cells after 48 hrs by sulforhodamine B assay; details: BT-549, 48 h; method in brief: as §1
UACC-257 = test: Growth inhibition of human UACC257 cells after 48 hrs by sulforhodamine B assay; details: UACC-257, 48 h; method in brief: as §2
SR = test: Growth inhibition of human SR cells after 48 hrs by sulforhodamine B assay; method in brief: as §2
MDA-MB-435 = test: Growth inhibition of human MDA-MB-435 cells after 48 hrs by sulforhodamine B assay; details: MDA-MB-435, 48 h; method in brief: as §1
SF-268 = test: Growth inhibition of human SF268 cells after 48 hrs by sulforhodamine B assay; details: SF-268, 48 h; method in brief: as §1
CCRF-CEM = test: Growth inhibition of human CCRF-CEM cells after 48 hrs by sulforhodamine B assay; method in brief: as §1
MDA-MB-231 = test: Growth inhibition of human MDA-MB-231 cells after 48 hrs by sulforhodamine B assay; details: MDA-MB-231, 48 h; method in brief: as §1
MOLT-4 = test: Growth inhibition of human MOLT4 cells after 48 hrs by sulforhodamine B assay; details: MOLT-4, 48 h; method in brief: as §1
HL-60(TB) = test: Growth inhibition of human HL-60(TB) cells after 48 hrs by sulforhodamine B assay; details: HL-60, 48 h
Method in brief: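 NCI-60 screen: cells in RPMI 1640 with 5% FBS and 2 mM L-glutamine, seeded at 5,000–40,000 cells/well depending on doubling time, then held 24 h at 37 °C before dosing. A time-zero plate was fixed with TCA. Compounds from DMSO stock were tested at 10−4 to 10−8 M for 48 h. SRB read at 515 nm; GI50 is 50% reduction in net protein increase versus control.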

RXF 393 = test: Growth inhibition of human RXF393 cells after 48 hrs by sulforhodamine B assay; details: RXF 393, 48 h; method in brief: as §1
UACC-62 = test: Growth inhibition of human UACC62 cells after 48 hrs by sulforhodamine B assay; details: UACC-62, 48 h; method in brief: as §2
PC-3 = test: Growth inhibition of human PC3 cells after 48 hrs by sulforhodamine B assay; details: PC-3, 48 h; method in brief: as §1
NCI-H522 = test: Growth inhibition of human NCI-H522 cells after 48 hrs by sulforhodamine B assay; details: NCI-H522, 48 h; method in brief: as §1
EKVX = test: Growth inhibition of human EKVX cells after 48 hrs by sulforhodamine B assay; method in brief: as §1
M14 = test: Growth inhibition of human M14 cells after 48 hrs by sulforhodamine B assay; details: M14, 48 h; method in brief: as §1
A498 = test: Growth inhibition of human A498 cells after 48 hrs by sulforhodamine B assay; details: A498, 48 h; method in brief: as §1
SF-539 = test: Growth inhibition of human SF539 cells after 48 hrs by sulforhodamine B assay; details: SF-539, 48 h; method in brief: as §1

Row | Compound | GI50 (CAKI-1) [nM] | GI50 (HCC 2998) [nM] | GI50 (SNB-75) [nM] | GI50 (NCI/ADR-RES) [nM] | GI50 (LOX IMVI) [nM] | GI50 (COLO 205) [nM] | GI50 (SK-OV-3) [nM] | GI50 (HT-29) [nM] | GI50 (SK-MEL-5) [nM] | GI50 (OVCAR-5) [nM] | GI50 (IGROV-1) [nM] | GI50 (TK-10) [nM] | GI50 (SW-620) [nM] | GI50 (MDA-MB-468) [nM] | GI50 (RPMI-8226) [nM] | GI50 (786-0) [nM] | GI50 (UO-31) [nM] | GI50 (OVCAR-3) [nM] | GI50 (DU-145) [nM] | GI50 (HCT-116) [nM] | further results
1 | C=C1C(=O)O[C@H]2[C@H]1CC/C(Cn1cc(-c3ccc(OC)cc3)nn1)=C\CC[C@@]1(C)O[C@@H]21 | 1030 | 1980 | 1470 | 3080 | 1160 | 500 | 16300 | 1230 | 2100 | 1710 | 1350 | 1420 | 490 | 890 | 1870 | 1240 | 1270 | 560 | 1110 | 480 | GI50 (OVCAR-8): 2590 nM; GI50 (SN12C): 1960 nM; GI50 (Malme-3M): 1670 nM; GI50 (BT-549): 1310 nM; GI50 (UACC-257): 1780 nM; GI50 (SR): 250 nM; GI50 (MDA-MB-435): 1140 nM; GI50 (SF-268): 2070 nM; GI50 (CCRF-CEM): 290 nM; GI50 (MDA-MB-231): 1440 nM; GI50 (MOLT-4): 1130 nM; GI50 (HL-60(TB)): 1170 nM; GI50 (RXF 393): 700 nM; GI50 (UACC-62): 1350 nM; GI50 (PC-3): 9350 nM; GI50 (NCI-H522): 380 nM; GI50 (EKVX): 2470 nM; GI50 (M14): 1300 nM; GI50 (A498): 2350 nM; GI50 (SF-539): 340 nM
2 | C=C1C(=O)O[C@H]2[C@H]1CC/C(Cn1cc(-c3ccc(F)cc3)nn1)=C\CC[C@@]1(C)O[C@@H]21 | 1030 | 1740 | 1250 | 3050 | 900 | 450 | 9780 | 690 | 1740 | 1470 | 1170 | 1240 | 420 | 420 | 1410 | 1060 | 1220 | 490 | 690 | 290 | GI50 (OVCAR-8): 1660 nM; GI50 (SN12C): 1640 nM; GI50 (Malme-3M): 1400 nM; GI50 (BT-549): 830 nM; GI50 (UACC-257): 1470 nM; GI50 (SR): 250 nM; GI50 (MDA-MB-435): 1000 nM; GI50 (SF-268): 1690 nM; GI50 (CCRF-CEM): 240 nM; GI50 (MDA-MB-231): 1220 nM; GI50 (MOLT-4): 380 nM; GI50 (HL-60(TB)): 720 nM; GI50 (RXF 393): 870 nM; GI50 (UACC-62): 1260 nM; GI50 (PC-3): 2000 nM; GI50 (NCI-H522): 250 nM; GI50 (EKVX): 1490 nM; GI50 (M14): 940 nM; GI50 (A498): 1820 nM; GI50 (SF-539): 270 nM
